Reference: ChEMBL document CHEMBL3525900, “Pharmacokinetics, distribution, and metabolism of [14C]sunitinib in rats, monkeys, and humans” (Drug Metab Dispos, 2012)

Assays:
[1] = Drug concentration in male albino rat testis assessed as radioactivity per gram of tissue at 20 mg/kg administered as single dose via gastric gavage measured after 3 hrs by autoradiographic analysis; assay type: ADME, organism-based; parameters: dose 20 mg/kg, dosed compound name [14C]Sunitinib; conditions: in vivo, po
Lung [2] = experiment: Drug concentration in male albino rat lung assessed as radioactivity per gram of tissue at 20 mg/kg administered as single dose via gastric gavage measured after 24 hrs by autoradiographic analysis; assay type: ADME, organism-based; parameters: dose 20 mg/kg, dosed compound name [14C]Sunitinib; conditions: in vivo, po
Zone of skin = experiment: Drug concentration in male Lister Hooded pigmented rat abdomen skin assessed as radioactivity per gram of tissue at 20 mg/kg administered as single dose via gastric gavage measured after 24 hrs by autoradiographic analysis; assay type: ADME, organism-based; parameters: dose 20 mg/kg, dosed compound name [14C]Sunitinib; conditions: in vivo, po
Cynomolgus monkey [3] = experiment: Drug recovery in cage residue of female cynomolgus monkey at 6 mg/kg, po administered as single dose during 0 to 336 hrs by liquid scintillation counting; assay type: ADME, organism-based, Macaca fascicularis; parameters: dose 6 mg/kg, dosed compound name [14C]Sunitinib, route oral; conditions: in vivo
Adrenal [4] = experiment: Drug concentration in female albino rat adrenal assessed as radioactivity per gram of tissue at 20 mg/kg administered as single dose via gastric gavage measured after 3 hrs by autoradiographic analysis; assay type: ADME, organism-based; parameters: dose 20 mg/kg, dosed compound name [14C]Sunitinib; conditions: in vivo, po
Method in brief: (§1)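 Sprague Dawley (albino) rats, ca 7-8 weeks old, received a single gastric-gavage dose of [14C]sunitinib L-malate at 20 mg/kg (15 mg freebase/kg, 100 µCi/kg). One animal per sex killed by CO2 at 3, 6, 24, 72 and 168 h, then frozen in CO2/hexane. 30 µm sagittal sections were cut and freeze-dried. Radioactivity per gram quantified by whole-body autoradiography using regression against standards. LOQ 0.04–0.06 µg freebase equiv/g.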

Large intestine = experiment: Drug concentration in male albino rat large intestine assessed as radioactivity per gram of tissue at 20 mg/kg administered as single dose via gastric gavage measured after 72 hrs by autoradiographic analysis; assay type: ADME, organism-based; parameters: dose 20 mg/kg, dosed compound name [14C]Sunitinib; conditions: in vivo, po
Spleen = experiment: Drug concentration in male albino rat spleen assessed as radioactivity per gram of tissue at 20 mg/kg administered as single dose via gastric gavage measured after 6 hrs by autoradiographic analysis; assay type: ADME, organism-based; parameters: dose 20 mg/kg, dosed compound name [14C]Sunitinib; conditions: in vivo, po
[5] = Drug concentration in male albino rat bone marrow assessed as radioactivity per gram of tissue at 20 mg/kg administered as single dose via gastric gavage measured after 24 hrs by autoradiographic analysis; assay type: ADME, organism-based; parameters: dose 20 mg/kg, dosed compound name [14C]Sunitinib; conditions: in vivo, po
[6] = Drug concentration in female albino rat lachrymal gland assessed as radioactivity per gram of tissue at 20 mg/kg administered as single dose via gastric gavage measured after 24 hrs by autoradiographic analysis; assay type: ADME, organism-based; parameters: dose 20 mg/kg, dosed compound name [14C]Sunitinib; conditions: in vivo, po
Method in brief: (§2)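 Sprague Dawley albino rats, ca 7-8 weeks old, dosed once by gastric gavage with [14C]sunitinib L-malate (15 mg freebase/kg, 100 µCi/kg). One male and one female killed by CO2 at 3, 6, 24, 72 and 168 h. Carcasses frozen in solid CO2/hexane, embedded and cut into 30 µm sagittal sections, then freeze-dried. Radioactivity quantified by whole-body autoradiography against standards by regression, background subtracted.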

Ovary = experiment: Drug concentration in female albino rat ovary assessed as radioactivity per gram of tissue at 20 mg/kg administered as single dose via gastric gavage measured after 72 hrs by autoradiographic analysis; assay type: ADME, organism-based, Female gonad; parameters: dose 20 mg/kg, dosed compound name [14C]Sunitinib; conditions: in vivo, po; method in brief: as §2
[7] = Drug concentration in male albino rat preputial gland assessed as radioactivity per gram of tissue at 20 mg/kg administered as single dose via gastric gavage measured after 24 hrs by autoradiographic analysis; assay type: ADME, organism-based; parameters: dose 20 mg/kg, dosed compound name [14C]Sunitinib; conditions: in vivo, po
Kidney = experiment: Drug concentration in male albino rat kidney assessed as radioactivity per gram of tissue at 20 mg/kg administered as single dose via gastric gavage measured after 72 hrs by autoradiographic analysis; assay type: ADME, organism-based; parameters: dose 20 mg/kg, dosed compound name [14C]Sunitinib; conditions: in vivo, po
Cynomolgus monkey [8] = experiment: AUC (0 to infinity) as total radioactivity in male cynomolgus monkey plasma at 6 mg/kg, po administered as single dose by LC/MS/MS analysis; assay type: ADME, organism-based, Macaca fascicularis; parameters: time infinity, dose 6 mg/kg, dosed compound name [14C]Sunitinib, route oral; conditions: in vivo
Method in brief: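 Cynomolgus monkeys of both sexes received one oral gavage of [14C]sunitinib L-malate at 6 mg/kg (37 µCi/kg). Femoral-vein blood was taken into heparin from 0.5 to 336 h. Plasma was kept cold and protected from light, then stored at -80 °C. Total radioactivity was by scintillation counting and sunitinib by methanol-extraction LC-MS-MS. Cmax was from raw data, t½ from the log-linear terminal slope, AUC(0-∞) by linear trapezoidal rule.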

[9] = Drug concentration in female Lister Hooded pigmented rat eye assessed as radioactivity per gram of tissue at 20 mg/kg administered as single dose via gastric gavage measured after 336 hrs by autoradiographic analysis; assay type: ADME, organism-based; parameters: dose 20 mg/kg, dosed compound name [14C]Sunitinib; conditions: in vivo, po
Method in brief: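 Lister Hooded (pigmented) rats, ca 7-8 weeks old, acclimated 7 days, given [14C]sunitinib L-malate by gastric gavage at 20 mg/kg (15 mg freebase/kg, 100 µCi/kg). One male and one female killed by CO2 at 24, 72, 168 and 336 h. Carcasses frozen in solid CO2/hexane and embedded in frozen cellulose. 30 µm sagittal cryosections were freeze-dried. Tissue radioactivity measured by quantitative whole-body autoradiography against calibration standards, with background subtracted.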

Pancreas [10] = experiment: Drug concentration in female albino rat pancreas assessed as radioactivity per gram of tissue at 20 mg/kg administered as single dose via gastric gavage measured after 3 hrs by autoradiographic analysis; assay type: ADME, organism-based; parameters: dose 20 mg/kg, dosed compound name [14C]Sunitinib; conditions: in vivo, po; method in brief: as §2
Lung [11] = experiment: Drug concentration in male Lister Hooded pigmented rat lung assessed as radioactivity per gram of tissue at 20 mg/kg administered as single dose via gastric gavage measured after 24 hrs by autoradiographic analysis; assay type: ADME, organism-based; parameters: dose 20 mg/kg, dosed compound name [14C]Sunitinib; conditions: in vivo, po
Rattus norvegicus = experiment: Cmax as total radioactivity in female Sprague-Dawley rat plasma at 5 mg/kg, iv administered as single dose by LC/MS/MS analysis; assay type: ADME, organism-based; parameters: dose 5 mg/kg, dosed compound name [14C]Sunitinib, route intravenous; conditions: in vivo
Method in brief: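 Single dose of [14C]sunitinib L-malate as free base, 50 µCi/kg. IV dose was 5 mg/kg by tail vein in 5 females. Oral dose was 15 mg/kg by gavage in 3 females and 3 males. Total radioactivity was by scintillation counting. […] Cmax was read from raw data, t½ by log-linear regression, AUC by linear trapezoidal rule.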

Brain = experiment: Drug concentration in female albino rat brain assessed as radioactivity per gram of tissue at 20 mg/kg administered as single dose via gastric gavage measured after 3 hrs by autoradiographic analysis; assay type: ADME, organism-based; parameters: dose 20 mg/kg, dosed compound name [14C]Sunitinib; conditions: in vivo, po; method in brief: as §1
Pancreas [12] = experiment: Drug concentration in female albino rat pancreas assessed as radioactivity per gram of tissue at 20 mg/kg administered as single dose via gastric gavage measured after 6 hrs by autoradiographic analysis; assay type: ADME, organism-based; parameters: dose 20 mg/kg, dosed compound name [14C]Sunitinib; conditions: in vivo, po
Method in brief: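 Sprague Dawley (albino) and Lister Hooded (pigmented) rats, ca 7-8 weeks old, 179-310 g, acclimated 7 days. Single gavage dose of [14C]sunitinib L-malate (15 mg freebase/kg, 100 µCi/kg). One male and one female killed by CO2 per time point: albino at 3, 6, 24, 72, 168 h; pigmented at 24, 72, 168, 336 h. Carcasses frozen in solid CO2/hexane, 30 µm sagittal sections freeze-dried. Tissue radioactivity read by quantitative whole-body autoradiography against regression of standards, mean background subtracted.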

[13] = Drug concentration in male Lister Hooded pigmented rat skeletal muscle assessed as radioactivity per gram of tissue at 20 mg/kg administered as single dose via gastric gavage measured after 168 hrs by autoradiographic analysis; assay type: ADME, organism-based; parameters: dose 20 mg/kg, dosed compound name [14C]Sunitinib; conditions: in vivo, po
[14] = Drug recovery in urine of male Sprague-Dawley rat at 15 mg/kg, po administered as single dose during 0 to 72 hrs by liquid scintillation counting; assay type: ADME, organism-based; parameters: dose 15 mg/kg, dosed compound name [14C]Sunitinib, route oral; conditions: in vivo
[15] = Drug concentration in male Lister Hooded pigmented rat bladder assessed as radioactivity per gram of tissue at 20 mg/kg administered as single dose via gastric gavage measured after 168 hrs by autoradiographic analysis; assay type: ADME, organism-based, Urinary bladder; parameters: dose 20 mg/kg, dosed compound name [14C]Sunitinib; conditions: in vivo, po
Adrenal [16] = experiment: Drug concentration in male albino rat adrenal assessed as radioactivity per gram of tissue at 20 mg/kg administered as single dose via gastric gavage measured after 168 hrs by autoradiographic analysis; assay type: ADME, organism-based; parameters: dose 20 mg/kg, dosed compound name [14C]Sunitinib; conditions: in vivo, po

**Q.** Which results are given for `CCN(CC)CCNC(=O)c1c(C)[nH]c(/[14CH]=C2\C(=O)Nc3ccc(F)cc32)c1C.O=C(O)C[C@H](O)C(=O)O`?
**A.** Radiolabel recovery [1]: 0.79 ugequiv; Radiolabel recovery (Lung [2]): 0.87 ugequiv; Radiolabel recovery (Zone of skin): 5.57 ugequiv; Radiolabel recovery (Cynomolgus monkey [3]): 0.6%; Radiolabel recovery (Adrenal [4]): 29.98 ugequiv; Radiolabel recovery (Large intestine): 0.08 ugequiv; Radiolabel recovery (Spleen): 16.24 ugequiv; Radiolabel recovery [5]: 0.38 ugequiv; Radiolabel recovery [6]: 6.79 ugequiv; Radiolabel recovery (Ovary): 0.09 ugequiv; Radiolabel recovery [7]: 13.66 ugequiv; Radiolabel recovery (Kidney): 0.16 ugequiv; AUC (Cynomolgus monkey [8]): 9095 ng.Eq.hr/ml; Radiolabel recovery [9]: 56.9 ugequiv; Radiolabel recovery (Pancreas [10]): 13.45 ugequiv; Radiolabel recovery (Lung [11]): 1.55 ugequiv; Cmax (Rattus norvegicus): 2148 ngequiv/ml; Radiolabel recovery (Brain): 0.52 ugequiv; Radiolabel recovery (Pancreas [12]): 11.3 ugequiv; Radiolabel recovery [13]: 0.06 ugequiv; Radiolabel recovery [14]: 8.5%; Radiolabel recovery [15]: 0.06 ugequiv; Radiolabel recovery (Adrenal [16]): 0.31 ugequiv
